In experiment [1] the target is T1, DNA helicase/primase complex protein (Herpes simplex virus (type 1 / strain 17)) (UniProt P10236).
T1 sequence (whole entry): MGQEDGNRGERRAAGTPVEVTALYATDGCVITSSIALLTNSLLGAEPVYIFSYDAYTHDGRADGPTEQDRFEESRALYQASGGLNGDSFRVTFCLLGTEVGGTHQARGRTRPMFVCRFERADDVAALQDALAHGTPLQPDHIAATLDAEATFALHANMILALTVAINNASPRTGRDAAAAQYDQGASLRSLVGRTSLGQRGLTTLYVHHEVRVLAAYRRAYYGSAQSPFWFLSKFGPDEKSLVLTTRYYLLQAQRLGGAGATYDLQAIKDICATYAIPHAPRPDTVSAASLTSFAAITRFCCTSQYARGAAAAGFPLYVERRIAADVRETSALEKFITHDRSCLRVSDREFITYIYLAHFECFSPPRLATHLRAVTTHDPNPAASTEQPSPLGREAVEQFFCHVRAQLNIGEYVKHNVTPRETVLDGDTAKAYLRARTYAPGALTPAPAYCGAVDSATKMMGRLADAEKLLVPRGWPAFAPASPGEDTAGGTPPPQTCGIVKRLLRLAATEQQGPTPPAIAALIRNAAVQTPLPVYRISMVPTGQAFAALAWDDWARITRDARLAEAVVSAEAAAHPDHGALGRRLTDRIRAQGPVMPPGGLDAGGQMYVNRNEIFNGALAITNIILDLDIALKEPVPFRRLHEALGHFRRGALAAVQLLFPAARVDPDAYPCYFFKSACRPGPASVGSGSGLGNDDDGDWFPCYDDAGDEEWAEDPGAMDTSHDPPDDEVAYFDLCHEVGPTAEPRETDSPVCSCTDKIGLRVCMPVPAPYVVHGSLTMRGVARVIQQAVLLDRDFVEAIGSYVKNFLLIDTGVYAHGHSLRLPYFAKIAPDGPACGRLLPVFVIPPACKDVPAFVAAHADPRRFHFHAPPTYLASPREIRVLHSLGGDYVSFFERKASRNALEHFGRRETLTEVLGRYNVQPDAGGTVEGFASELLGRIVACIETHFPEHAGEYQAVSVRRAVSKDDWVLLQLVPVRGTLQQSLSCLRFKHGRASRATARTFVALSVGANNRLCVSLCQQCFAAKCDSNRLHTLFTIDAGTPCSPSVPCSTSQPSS
The experiment can be described thus: Inhibition against DNA-Dependent ATPase activity of HSV-1 helicase-primase in HSV-1-infected CV-1 cells. It counts as cell-based. Further details: concentration or dose not given beside the values. The note with it: concentration not given here. An outline of the steps:
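Three-subunit helicase-primase purified from HSV1-infected CV-1 cells, 15 units. DNA-dependent NTPase run with 1 mM ATP and 2 μg activated DNA, compounds in 5% DMSO, 20 min at 34 °C. Orthophosphate read with acidic molybdate-malachite green at 650 nm. Done in duplicate, averaged over at least two independent experiments.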

Experiment [2] relates to HeLa. The experiment can be described thus: Inhibition of [3H]thymidine incorporation into the DNA of uninfected HeLa cells. The format is functional, cell-based. The note with it: Homo sapiens. An outline of the steps:
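Uninfected HeLa cells (3 × 10^6/well) in DMEM/10% FCS grown 24 h, then given serial compound dilutions or DMSO in duplicate for a further 24 h at 37 °C. [3H]thymidine (1 μCi/mL) added for 3 h, followed by NaOH lysis, 5% TCA precipitation, filter collection and scintillation counting.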
(In general: Uptake of a labelled nucleoside into DNA is a usual measure of proliferation.)

For experiment [3], the target named is T1, DNA helicase/primase complex protein (Herpes simplex virus (type 1 / strain 17)). Description: (§1) Inhibition against the primase activity of HSV-1 helicase-primase at a concentration 200 micro/mL. The note with it: Human alphaherpesvirus 1.
Experiment [4] has as its system HeLa. Description: Inhibition of HSV-1 DNA synthesis in virus-infected HeLa cells. The format is functional, cell-based. The note with it: Homo sapiens. An outline of the steps: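 HeLa cells (2 × 10^4/well) grown 24 h at 37 °C, infected with HSV1 KOS, adsorbed 90 min. Serial compound dilutions in DMEM/2% FCS added to duplicate wells for 24 h.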
The next experiment concerns the target DNA replication helicase (Human herpesvirus 1, UniProt P10189). Description: Inhibition against DNA-Dependent GTPase activity of two-subunit recombinant HSV-1 helicase-primase.
Experiment [5] has as its target T2, DNA helicase/primase complex protein (Herpes simplex virus (type 1 / strain 17), UniProt P10236).
T2 sequence (P10236 whole entry): T1 sequence (whole entry)
Description: (§2) Inhibition against Primase by coupled primase-DNA polymerase-I assay with the two subunit recombinant HSV-1 helicase primase. The arrangement: species or system Human alphaherpesvirus 1. Put shortly: (§3)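 Two-subunit baculovirus enzyme (1 unit) coupled to 1 unit E. coli Klenow. Buffer: 50 mM Tris·HCl pH 8.7, 3.5 mM MgCl2, 10% glycerol, 100 μg/mL BSA. Inhibitors in DMSO at 0.5% final, screened at 200 μg/mL. Run 60 min at 34 °C; EDTA quench; polymer isolated on G50 and counted. Duplicates.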

Experiment [6] concerns the target T1, DNA helicase/primase complex protein (Herpes simplex virus (type 1 / strain 17)). The description is as §1. The format is functional. As to conditions: Human alphaherpesvirus 1.
Experiment [7] has as its target T2, DNA helicase/primase complex protein. The experiment is described as §2. It counts as functional, Human alphaherpesvirus 1. An outline of the steps: as §3

The source of these data is ChEMBL document CHEMBL1128737, “Inhibition of herpes simplex virus type 1 helicase-primase by (dichloroanilino)purines and -pyrimidines” (J Med Chem, 1995).

Each structure is given as a SMILES string. pIC50: −log10 of the molar value.

The inhibition is the relative decrease from the control value, in per cent. Broadly, the pIC50 is −log10 of the IC50, conventionally taken in molar units.

Sequence of DNA replication helicase (P10189 whole entry, looked up): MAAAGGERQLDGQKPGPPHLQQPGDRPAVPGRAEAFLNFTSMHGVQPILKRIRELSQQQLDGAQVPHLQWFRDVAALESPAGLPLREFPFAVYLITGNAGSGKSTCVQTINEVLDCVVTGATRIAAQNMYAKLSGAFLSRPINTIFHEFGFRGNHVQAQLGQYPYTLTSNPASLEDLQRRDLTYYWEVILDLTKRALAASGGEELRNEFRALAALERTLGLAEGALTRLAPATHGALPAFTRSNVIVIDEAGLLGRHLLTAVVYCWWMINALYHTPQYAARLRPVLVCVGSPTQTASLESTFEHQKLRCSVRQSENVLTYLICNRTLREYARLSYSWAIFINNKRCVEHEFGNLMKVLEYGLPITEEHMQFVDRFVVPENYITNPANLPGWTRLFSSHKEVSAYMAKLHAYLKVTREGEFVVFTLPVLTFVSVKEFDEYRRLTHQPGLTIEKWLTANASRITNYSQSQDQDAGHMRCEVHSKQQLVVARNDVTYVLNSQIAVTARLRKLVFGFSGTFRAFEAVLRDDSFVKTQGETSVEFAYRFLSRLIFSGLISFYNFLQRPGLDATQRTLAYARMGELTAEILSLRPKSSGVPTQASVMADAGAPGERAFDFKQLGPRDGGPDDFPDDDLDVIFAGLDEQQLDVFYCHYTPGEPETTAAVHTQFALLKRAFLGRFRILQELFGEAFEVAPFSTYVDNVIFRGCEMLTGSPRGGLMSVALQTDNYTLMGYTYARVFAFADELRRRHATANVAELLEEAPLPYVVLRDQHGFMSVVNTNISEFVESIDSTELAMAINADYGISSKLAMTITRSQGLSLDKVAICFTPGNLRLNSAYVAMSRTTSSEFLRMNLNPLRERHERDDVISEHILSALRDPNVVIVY

For the molecule `Oc1[nH]c(Nc2cccc(Cl)c2)nc2ncnc1-2`, the inhibition in experiment [1] is 60%.

In the case of `Nc1[nH]c(Nc2cc(Cl)cc(Cl)c2)nc2ncnc1-2`, the pIC50 in the experiment on HeLa [2] was 4.68; in the experiment with HeLa [4] it was 4.16. Moreover, the inhibition in experiment [3] stood at 93%. `OC[C@H]1O[C@@H](n2cnc3c(Cl)nc(Nc4cc(Cl)cc(Cl)c4)nc32)C[C@@H]1O`: the values for the negative-log IC50 (pIC50) in the experiment on HeLa [2] and with HeLa [4] were 5.57 and 4.64, respectively. `Nc1nc(O)cc(Nc2cc(Cl)cc(Cl)c2)n1`: the inhibition in experiment [3] turned out to be 34%. For `Oc1[nH]c(Nc2ccc(F)c(Cl)c2)nc2ncnc1-2`, in experiment [1], the inhibition worked out at 96%. Regarding `Nc1nc(Nc2cc(Cl)cc(Cl)c2)nc2nc[nH]c12`, the pIC50 at DNA replication helicase was 3.04. As for `Oc1[nH]c(Nc2ccc(F)cc2)nc2ncnc1-2`, the inhibition in experiment [1] stood at 5%. With `Nc1[nH]c(Nc2ccc(Cl)c(Cl)c2)nc2ncnc1-2`, the pIC50 in the experiment with HeLa [2] was 4.82; on DNA replication helicase, 3.07; with HeLa [4], 4.12. The inhibition in experiment [3] came to 94%. In the case of `Nc1nc(Nc2cc(Cl)cc(Cl)c2)cc(=O)[nH]1`, the pIC50 on DNA replication helicase was 3.11. With `O=c1[nH]c(Nc2cccc(C(F)(F)F)c2)nc2[nH]cnc12`, in experiment [1], the inhibition is 13%. As for `O=c1[nH]c(Nc2cc(Cl)cc(Cl)c2)nc2nc[nH]c12`, at DNA replication helicase, the pIC50 was 3.04. As for `Oc1cc(Nc2ccc(Cl)c(Cl)c2)nc(O)n1`, on DNA replication helicase, the pIC50 is less than 2.70. In experiment [3], this molecule returned an inhibition of 30%.

`Cc1ccc(Nc2nc(O)c3[nH]cnc3n2)cc1` yielded an inhibition in experiment [1] of 0%.

`O=c1[nH]c(Nc2cc(Cl)cc(Cl)c2)nc2c1ncn2COCCO`: the negative logarithm of the IC50 (pIC50) with HeLa [2] is 4.63; with HeLa [4], 4.84.

On to `O=c1[nH]c(Nc2cc(Cl)cc(Cl)c2)nc2c1ncn2COC(CO)CO`, for which the pIC50 in the experiment with HeLa [2] is 4.64; with HeLa [4], 4.04.

For the molecule `Nc1nc(O)cc(Nc2ccc(Cl)c(Cl)c2)n1`, at DNA replication helicase, the pIC50 is 3.07. Moreover, in experiment [3], the inhibition is 44%. As to `Nc1nc(Cl)cc(Nc2ccc(Cl)c(Cl)c2)n1`, the pIC50 in the experiment on HeLa [2] is 4.60; in experiment [5], 5.06; in the experiment with HeLa [4], 4.21. The same molecule came in with an inhibition in experiment [3] of 98%. On to `CCc1cccc(Nc2nc(O)c3[nH]cnc3n2)c1`, for which, in experiment [1], the inhibition amounted to 42%. The same measure, in the same setting: the result for `Oc1[nH]c(Nc2ccc3c(c2)CCC3)nc2ncnc1-2` reads 0%.

For the molecule `Nc1nc2c(ncn2COCCO)c(=O)[nH]1` [ACYCLOVIR], the pIC50 was less than 3.70 in the experiment with HeLa [2] and 5.72 in the experiment with HeLa [4].

Molecule `Oc1[nH]c(Nc2ccc(Br)cc2)nc2ncnc1-2` showed an inhibition in experiment [1] of 40%. For `Nc1nc(Cl)cc(Nc2cc(Cl)cc(Cl)c2)n1`, the figures for the pIC50 with HeLa [2] and in the experiment with HeLa [4] were 4.64 and 4.35, respectively. Moreover, the inhibition in experiment [3] worked out at 92%. Consider `Nc1nc(Nc2cc(Cl)cc(Cl)c2)nc2c1ncn2COCCO`, for which the pIC50 is 5.60 in the experiment on HeLa [2] and 4.89 in the experiment with HeLa [4]. For the molecule `Oc1ccc(Nc2nc(O)c3[nH]cnc3n2)cc1`, the inhibition in experiment [1] came out at 17%.

As for `Nc1nc(Nc2cc(Cl)cc(Cl)c2)nc2c1ncn2COC(CO)CO`, the pIC50 in the experiment on HeLa [2] is 5.26; in the experiment with HeLa [4], 4.21. For `Nc1nc(Nc2cc(Cl)cc(Cl)c2)nc2c1ncn2[C@H]1C[C@H](O)[C@@H](CO)O1`, the figures for the pIC50 in the experiment on HeLa [2] and in the experiment on HeLa [4] were 6.40 and 4.31, respectively. In experiment [1], `Oc1[nH]c(Nc2ccc(F)c(F)c2)nc2ncnc1-2` came in with an inhibition of 73%. `Oc1cc(Nc2cc(Cl)cc(Cl)c2)nc(O)n1`: the pIC50 at DNA replication helicase is less than 2.70. The molecule further displayed an inhibition in experiment [3] of 46%.

As to `Oc1[nH]c(Nc2cc(Cl)cc(Cl)c2)nc2ncnc1-2`, the pIC50 in the experiment on HeLa [2] and with HeLa [4] was less than 3.70 in each case. For the same molecule, the values for the inhibition in experiment [6] and in experiment [1] were 94% and 70%, respectively. In experiment [1], `Oc1[nH]c(Nc2ccccc2)nc2ncnc1-2` registered an inhibition of 0%. Take `OCCOCn1cnc2c(Cl)nc(Nc3cc(Cl)cc(Cl)c3)nc21`: the pIC50 is 5.13 with HeLa [2] and 5.30 in the experiment with HeLa [4].

Regarding `O=c1[nH]c(Nc2cc(Cl)cc(Cl)c2)nc2c1ncn2[C@H]1C[C@H](O)[C@@H](CO)O1`, the pIC50 is 4.49 in the experiment on HeLa [2] and 3.72 in the experiment with HeLa [4]. For the molecule `Oc1[nH]c(Nc2ccc(Cl)c(Cl)c2)nc2ncnc1-2`, the pIC50 in the experiment with HeLa [2] is 3.60; on DNA replication helicase, 3.06; in the experiment with HeLa [4] it was less than 3.70; in experiment [7], 4.23. The results for the inhibition in experiment [6] and in experiment [1] were 89% and 98%, respectively.
